Assays:
Test in all cases: Cell viability assay
Format in all cases: cell-based, human
U87 (glioblastoma) = conditions: read-out: IC50 U87; 96 h of incubation
How it was run: (§1)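 Cells cultured per supplier at 37 °C, 5% CO2, and seeded at 1.5 × 10^3 per well. Treated with six concentrations of test compound (0.001, 0.01, 0.1, 1, 10 and 100 μM final), diluted into culture medium from a 10 mM DMSO stock; cisplatin stock in water. Viability read by CellTiter-Glo after 96 h. IC50 from triplicates, error bars as standard deviations.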

[1] = system: A2780cis (cisplatin-resistant ovarian cancer cells); conditions: read-out: IC50 A2780cis; 96 h of incubation
How it was run: as §1

[2] = system: A2780 (cisplatin-sensitive ovarian cancer cells); conditions: read-out: IC50 A2780; 96 h of incubation
How it was run: as §1

[3] = system: MRC-5 (normal lung fibroblasts); conditions: read-out: IC50 MRC-5; 96 h of incubation
How it was run: as §1

[4] = system: MDA-MB-231 (triple-negative breast cancer); conditions: read-out: IC50 MDA-MB-231; 96 h of incubation
How it was run: as §1

SMILES	IC50 (U87 (glioblastoma))	IC50 [1]	IC50 [2]	IC50 [3]	IC50 [4]
C[N+]12CN3CN(C1)C[PH]([Pd]([I])([c]1ccc([N+](=O)[O-])cc1)[PH]14CN5CN(C[N+](C)(C5)C1)C4)(C3)C2.F[P-](F)(F)(F)(F)F.F[P-](F)(F)(F)(F)F [7b]	90 ± 10 µM	0.18 ± 0.02 µM	3.1 ± 0.3 µM	> 100 µM	6.7 ± 0.9 µM
N.N.[Cl][Pt][Cl] [Cisplatin, cisplatin, reference compound]	10.4 ± 0.4 µM	45 ± 5 µM	–	4 ± 1 µM	–

Reference: PMC12044415 (RSC Advances, 2025)
